From ChEMBL document CHEMBL1817559, “Synthesis and biological evaluation of HQCAs with aryl or benzyl substituents on N-1 position as potential HIV-1 integrase inhibitors” (Bioorg Med Chem, 2011) come the findings set out here.

Data set [1] deals with Human immunodeficiency virus 1. Kind of data set: Antiviral activity against wild type HIV1 LAI-3B infected in human C8166 cells assessed as inhibition of virus-induced cytopathic effect by MTT assay. The format is functional, organism-based. The following applies: Human immunodeficiency virus 1, LAI-3B. A digest of the protocol:
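C8166 cells infected with wild-type HIV-1 LAI (strain IIIB); EC50 = concentration protecting cells from viral cytopathogenicity by 50%, read by MTT; means of at least two separate experiments.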
Background: Protection from cytopathic effect is a common read-out in antiviral testing.

The nature of data set [2]: Selectivity index, ratio of CC50 for human C8166 cells to EC50 for wild type HIV1 LAI-3B. Conditions: read-out: Ratio CC50/EC50. The format is toxicity, cell-based. A digest of the protocol: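 Ratio CC50/EC50, where CC50 is from MTT viability of uninfected C8166 cells and EC50 is 50% protection of wild-type HIV-1 IIIB-infected C8166 cells from cytopathogenicity (MTT); inputs are means of at least two experiments.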

Data set [3] in a line: Cytotoxicity against human C8166 cells by MTT assay. The format is cell-based. A digest of the protocol:
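Normal uninfected C8166 cells; MTT viability readout; CC50 = concentration reducing viability by 50%; means of at least two separate experiments.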
For orientation: Formazan colour is commonly taken as a measure of viable cells.

In data set [4] the test system is Human immunodeficiency virus 1. Kind of data set: Antiviral activity against HIV1 A17 harboring reverse transcriptase Y181C mutant infected in human C8166 cells assessed as inhibition of virus-induced cytopathic effect by MTT assay. The format is functional, organism-based. The following applies: Human immunodeficiency virus 1, A17, C8166. A digest of the protocol:
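C8166 cells infected with mutant HIV-1 strain A17; protection from viral cytopathogenicity read by MTT. EC50 is the compound concentration that protects cells from viral cytopathic effect by 50%. Values are means of at least two separate experiments.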

As for `O=C(O)c1cn(-c2ccccc2)c2ccc(Cc3cccc(Cl)c3F)c(O)c2c1=O`, in data set [1], the EC50 (usually the midpoint of the concentration-response curve) was found to be 308 µM. Also, the selectivity ratio in data set [2] is 1.26. Also, in data set [3], it took 388 µM to reach half-maximal cytotoxicity (CC50).

Consider `Cc1cccc(-n2cc(C(=O)O)c(=O)c3c(O)c(Cc4cccc(Cl)c4F)ccc32)c1`, for which the values for the EC50 in data set [1] and in data set [4] were 20.5 µM and 43.7 µM, respectively. Besides, the selectivity ratio in data set [2] is 3.49. For the same molecule, half-maximal cytotoxicity in data set [3] (CC50) was put at 71.5 µM.

For `Cc1ccc(-n2cc(C(=O)O)c(=O)c3c(O)c(Cc4cccc(Cl)c4F)ccc32)cc1`, the figures for the EC50 in data set [1] and in data set [4] were 3.58 µM and 67.9 µM, respectively. The selectivity ratio in data set [2] stood at 54.2. Also, half-maximal cytotoxicity in data set [3] (CC50) was put at 194 µM.

On to `Cc1ccc(-n2cc(C(=O)O)c(=O)c3c(O)c(Cc4cccc(Cl)c4F)ccc32)cc1C`, for which the EC50 in data set [1] turned out to be 24.9 µM; in data set [4], 32.8 µM. In addition, the selectivity ratio in data set [2] was determined as 12.7. Also, in data set [3], the CC50 (in general, the concentration that lowers cell viability or growth by half) was 316 µM.

With `O=C(O)c1cn(-c2ccc(Br)cc2)c2ccc(Cc3cccc(Cl)c3F)c(O)c2c1=O`, the EC50 in data set [1] is 7.12 µM; in data set [4], 33.2 µM. In addition, the selectivity ratio in data set [2] stood at 11.9. In data set [3], this molecule yielded a CC50 of 85 µM.

On to `O=C(O)c1cn(Cc2ccccc2)c2ccc(Cc3ccccc3F)c(O)c2c1=O`, for which the EC50 in data set [1] was found to be 20.9 µM; in data set [4] it was 51.2 µM. Also, the selectivity ratio in data set [2] came out at 7.49. Also, the CC50 in data set [3] was found to be 156 µM.

Turning to `O=C(O)c1cn(Cc2ccccc2)c2ccc(Cc3cccc(Cl)c3F)c(O)c2c1=O`, the EC50 in data set [1] turned out to be 3.17 µM; in data set [4], 17.9 µM. In addition, the selectivity ratio in data set [2] came out at 6.42. Moreover, the CC50 in data set [3] came out at 20.3 µM.

For `Cc1ccc(Cn2cc(C(=O)O)c(=O)c3c(O)c(Cc4cccc(Cl)c4F)ccc32)cc1`, the EC50 in data set [1] came out at 5.55 µM; in data set [4] it was 29.2 µM. Further, the selectivity ratio in data set [2] amounted to 46. This molecule also gave a CC50 in data set [3] of 256 µM.

In the case of `O=C(O)c1cn(Cc2ccccc2F)c2ccc(Cc3ccccc3F)c(O)c2c1=O`, the figures for the EC50 in data set [1] and in data set [4] were 6.46 µM and 27.2 µM, respectively. For the same molecule, the selectivity ratio in data set [2] turned out to be 10.4. In data set [3], this molecule gave a CC50 of 67.1 µM.

Turning to `O=C(O)c1cn(Cc2ccccc2F)c2ccc(Cc3cccc(Cl)c3F)c(O)c2c1=O`, the figures for the EC50 in data set [1] and in data set [4] were 3.27 µM and 24.2 µM, respectively. The selectivity ratio in data set [2] was found to be 13.7. The same molecule returned a CC50 in data set [3] of 44.9 µM.

In the case of `O=C(O)c1cn(Cc2cccc(F)c2)c2ccc(Cc3cccc(Cl)c3F)c(O)c2c1=O`, the EC50 in data set [1] amounted to 4.93 µM; in data set [4], 19.1 µM. Further, the selectivity ratio in data set [2] was found to be 14. Besides, in data set [3], the CC50 came to 69 µM.

For the molecule `O=C(O)c1cn(Cc2ccc(F)cc2)c2ccc(Cc3cccc(Cl)c3F)c(O)c2c1=O`, the EC50 in data set [1] stood at 9.34 µM; in data set [4] it was 22.5 µM. Besides, the selectivity ratio in data set [2] was found to be 7.04. This molecule also yielded a CC50 in data set [3] of 65.8 µM.

Turning to `O=C(O)c1cn(Cc2ccc(F)c(F)c2)c2ccc(Cc3cccc(Cl)c3F)c(O)c2c1=O`, the EC50 was found to be 5.74 µM in data set [1] and 24.2 µM in data set [4]. Further, the selectivity ratio in data set [2] amounted to 12.4. The same molecule registered a CC50 in data set [3] of 71.4 µM.

As for `CC(C)[C@@H](CO)n1cc(C(=O)O)c(=O)c2c(O)c(Cc3cccc(Cl)c3F)ccc21`, the EC50 in data set [4] is 0.085 µM.

`COc1cc2c(cc1Cc1cccc(Cl)c1F)c(=O)c(C(=O)O)cn2[C@H](CO)C(C)C` [ELVITEGRAVIR]: in data set [4], the EC50 came out at 0.001 µM.
